The values that follow come from ChEMBL document CHEMBL4706504, “Hit-to-lead optimization of a latency-associated nuclear antigen inhibitor against Kaposi's sarcoma-associated herpesvirus infections” (Eur J Med Chem, 2020).

Active and inactive are the calls of the source. The calls are words filed in the database; no cut-off is given here.

A short description of assay [1]: Inhibition of Kaposi's sarcoma herpesvirus C-terminal His-tagged oligomerization deficient LANA DBD (1008 to 1146 residues) K1055E/K1138S/K1140D/K1141D/R1039Q/R1040Q/A1121E/K1109A/D1110A mutant expressed in Escherichia coli BL21(DE3) assessed as inhibition of LANA interaction with fluorescently-labelled viral DNA LBS2 probe preincubated with LANA-DBD for 60 mins followed by addition of DNA probe and measured after 90 mins by flourescence polarization assay. The arrangement: species or system Human gammaherpesvirus 8. Put shortly:
(§1)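 FP competition of DNA binding, using the oligomerization-deficient LANA DBD mutant (aa 1008-1146, nine point mutations). Probes were LBS1, LBS2 or LBS3. Values are IC50 from the average of duplicates ± standard deviation.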

Assay [2] concerns Human gammaherpesvirus 8. Description: Inhibition of Kaposi's sarcoma herpesvirus C-terminal His-tagged oligomerization deficient LANA DBD (1008 to 1146 residues) K1055E/K1138S/K1140D/K1141D/R1039Q/R1040Q/A1121E/K1109A/D1110A mutant expressed in Escherichia coli BL21(DE3) assessed as inhibition of LANA interaction with fluorescently-labelled viral DNA LBS2 probe at 500 uM preincubated with LANA-DBD for 60 mins followed by addition of DNA probe and measured after 90 mins by flourescence polarization assay. To be noted: time 150.0 min.

Assay [3] relates to Human gammaherpesvirus 8. Description: Inhibition of Kaposi's sarcoma herpesvirus C-terminal His-tagged oligomerization deficient LANA DBD (1008 to 1146 residues) K1055E/K1138S/K1140D/K1141D/R1039Q/R1040Q/A1121E/K1109A/D1110A mutant expressed in Escherichia coli BL21(DE3) assessed as inhibition of LANA interaction with 5'-Dy682-labeled viral DNA LBS1 probe at 500 uM preincubated with LANA-DBD for 60 mins followed by addition of DNA probe and measured after 30 mins by Electrophoretic mobility shift assay. The conditions noted are these: time 90.0 min. A general note: Mobility shift assays separate free from complexed probe on a gel.

Assay [4] is described as follows: Inhibition of Kaposi's sarcoma herpesvirus C-terminal His-tagged oligomerization deficient LANA DBD (1008 to 1146 residues) K1055E/K1138S/K1140D/K1141D/R1039Q/R1040Q/A1121E/K1109A/D1110A mutant expressed in Escherichia coli BL21(DE3) assessed as inhibition of LANA interaction with fluorescently-labelled viral DNA LBS1 probe preincubated with LANA-DBD for 60 mins followed by addition of DNA probe and measured after 90 mins by flourescence polarization assay. The arrangement: species or system Human gammaherpesvirus 8. Put shortly:
as §1

A short description of assay [5]: Inhibition of Kaposi's sarcoma herpesvirus C-terminal His-tagged oligomerization deficient LANA DBD (1008 to 1146 residues) K1055E/K1138S/K1140D/K1141D/R1039Q/R1040Q/A1121E/K1109A/D1110A mutant expressed in Escherichia coli BL21(DE3) assessed as inhibition of LANA interaction with fluorescently-labelled viral DNA LBS3 probe preincubated with LANA-DBD for 60 mins followed by addition of DNA probe and measured after 90 mins by flourescence polarization assay. Also noted: species or system Human gammaherpesvirus 8. Put shortly:
as §1

The test system of assay [6] is Human gammaherpesvirus 8. Description: Inhibition of Kaposi's sarcoma herpesvirus wild type LANA CTD (934 to 1162 residues) expressed in Escherichia coli BL21 (DE3) assessed as inhibition of LANA interaction with 5'-Dy682-labeled viral DNA LBS1 probe at 250 uM preincubated with LANA CTD for 60 mins followed by addition of DNA probe and measured after 30 mins by Electrophoretic mobility shift assay. The conditions noted are these: time 90.0 min.

Assay [7] deals with Human gammaherpesvirus 8. The assay can be described thus: Inhibition of Kaposi's sarcoma herpesvirus C-terminal His-tagged oligomerization deficient LANA DBD (1008 to 1146 residues) K1055E/K1138S/K1140D/K1141D/R1039Q/R1040Q/A1121E/K1109A/D1110A mutant expressed in Escherichia coli BL21(DE3) assessed as inhibition of LANA interaction with 5'-Dy682-labeled …. To be noted: dose 250.0 µM, time 90.0 min.

A short description of assay [8]: Inhibition of Kaposi's sarcoma herpesvirus C-terminal His-tagged oligomerization deficient LANA DBD (1008 to 1146 residues) K1055E/K1138S/K1140D/K1141D/R1039Q/R1040Q/A1121E/K1109A/D1110A mutant expressed in Escherichia coli BL21(DE3) assessed as inhibition of LANA interaction with 5'-Dy682-labeled viral DNA LBS1 probe preincubated with LANA-DBD for 60 mins followed by addition of DNA probe and measured after 30 mins by Electrophoretic mobility shift assay. The arrangement: species or system Human gammaherpesvirus 8.

`O=C(O)c1ccc(-c2cn(Cc3cccnc3)nn2)cc1`: the IC50 in assay [1] is more than 250 µM.
As for `O=C(O)c1ccc(-c2cn(-c3cccnc3)nn2)cc1Cl`, in the assay on Human gammaherpesvirus 8 [2], the inhibition entry was “inactive”.
Turning to `CC(C)Nc1ccc(-n2cc(-c3ccc(C(=O)O)cc3)nn2)cn1`, the IC50 in assay [1] is more than 250 µM.
For the molecule `O=C(O)c1ccc(-c2cn(-c3ccc(Oc4ccccc4)cc3)nn2)cc1`, the inhibition result in the assay with Human gammaherpesvirus 8 [2] is “inactive”.
For the molecule `O=C(O)c1ccc(-c2cn(-c3cnc4ccccc4c3)nn2)cc1`, in assay [1], the IC50 was 70 µM. Besides, in the assay on Human gammaherpesvirus 8 [3], the inhibition was determined as 61%.
`O=C(O)c1ccc(-c2cn(-c3cnccc3Cl)nn2)cc1`: the IC50 in assay [1] was 29 µM. In the assay on Human gammaherpesvirus 8 [3], the inhibition was 94%.
Turning to `COC(=O)c1ccc2cncc(-n3cc(-c4ccc(C(=O)O)cc4)nn3)c2c1`, in assay [1], the IC50 is more than 250 µM.
`O=C(O)c1ccc(-c2cn(-c3ccc(O)nc3)nn2)cc1`: the IC50 in assay [1] stood at 214 µM. The inhibition in the assay on Human gammaherpesvirus 8 [3] stood at 75%.
On to `Cc1cc(-c2cccc(CO)c2)ncc1-n1cc(-c2ccc(C(=O)O)cc2)nn1`, for which the IC50 in assay [4] turned out to be 64 µM; in assay [1], 25 µM; in assay [5], 63 µM. The inhibition in the assay on Human gammaherpesvirus 8 [3] worked out at 100%. For the same molecule, the inhibition result in the assay with Human gammaherpesvirus 8 [6] and in the assay on Human gammaherpesvirus 8 [7] was “inactive” throughout.
For `N#Cc1ccc(-n2cc(-c3ccc(C(=O)O)cc3)nn2)cn1`, the IC50 in assay [1] is 52 µM. For the same molecule, the inhibition entry in the assay with Human gammaherpesvirus 8 [3] is “inactive”.
Turning to `Cc1cc(-c2ccccc2O)ncc1-n1cc(-c2ccc(C(=O)O)cc2)nn1`, the IC50 in assay [4] is 30 µM; in assay [1], 21 µM; in assay [5], 34 µM; in assay [8] it was 156 µM. Further, in the assay with Human gammaherpesvirus 8 [3], the inhibition amounted to 100%. In addition, in the assay with Human gammaherpesvirus 8 [6], the inhibition result is “inactive”.
Take `CC(=O)Nc1ccc(-c2cn(-c3cccnc3)nn2)cc1`: in the assay with Human gammaherpesvirus 8 [2], the inhibition result is “inactive”.
Turning to `O=C(O)c1ccc(-c2cn(-c3cncc4ccc(Cl)cc34)nn2)cc1`, the IC50 in assay [4] was 14 µM; in assay [1], 17 µM; in assay [5] it was 15 µM; in assay [8] it was 93 µM. The inhibition with Human gammaherpesvirus 8 [3] was determined as 100%. The inhibition result in the assay on Human gammaherpesvirus 8 [6] was “inactive”.
As to `O=C(O)c1ccc(-c2cn(-c3cncc(-c4cccc(CO)c4)c3)nn2)cc1`, the IC50 in assay [1] was more than 250 µM.
In the case of `Cc1ccncc1-n1cc(-c2ccc(C(=O)O)cc2)nn1`, the IC50 in assay [1] is 86 µM. In the assay on Human gammaherpesvirus 8 [3], the inhibition was determined as 39%.
On to `O=C(O)c1ccc(-c2cn(-c3ccc(Oc4ccccc4)nc3)nn2)cc1`, for which the inhibition result in the assay with Human gammaherpesvirus 8 [2] is “inactive”.
For the molecule `O=C(O)c1ccc(-c2cn(-c3cncc(F)c3)nn2)cc1`, in the assay on Human gammaherpesvirus 8 [2], the inhibition entry is “inactive”.
The same measure, in the same setting: in the case of `Cc1ccc(-c2cncc(-n3cc(-c4ccc(C(=O)O)cc4)nn3)c2)cc1C` it was “inactive”.
For `O=C(O)c1ccc(-c2cn(-c3ccc(Nc4ccccc4)nc3)nn2)cc1`, the IC50 in assay [1] came to 110 µM. Besides, the inhibition in the assay with Human gammaherpesvirus 8 [3] was 29%.
`Cc1cc(Cl)ncc1-n1cc(-c2ccc(C(=O)O)cc2)nn1`: in assay [1], the IC50 was more than 250 µM.
In the case of `O=C(O)c1ccc(-c2cn(-c3cncc(-c4ccccc4)c3Cl)nn2)cc1`, the IC50 in assay [4] is 55 µM; in assay [1], 38 µM; in assay [5], 45 µM. In addition, in the assay on Human gammaherpesvirus 8 [3], the inhibition was 100%. Also, the inhibition result with Human gammaherpesvirus 8 [6] and in the assay on Human gammaherpesvirus 8 [7] was “inactive” in each case.
As to `O=C(O)c1cccc(-c2cn(-c3cccnc3)nn2)c1`, the IC50 in assay [1] is more than 250 µM.
Regarding `COc1ccc(-c2cncc(-n3cc(-c4ccc(C(=O)O)cc4)nn3)c2)cc1`, the inhibition result with Human gammaherpesvirus 8 [2] is “inactive”.
In the case of `O=C(O)c1ccc(-c2cn(-c3cncc(-c4cccc(O)c4)c3)nn2)cc1`, the IC50 in assay [1] was 153 µM. Further, the inhibition with Human gammaherpesvirus 8 [3] came to 20%.
For the molecule `Cc1cc(Sc2ccccc2)ncc1-n1cc(-c2ccc(C(=O)O)cc2)nn1`, the IC50 in assay [1] amounted to 175 µM. The inhibition entry in the assay on Human gammaherpesvirus 8 [3] was “inactive”.
Regarding `COc1cc(F)cc(-c2cncc(-n3cc(-c4ccc(C(=O)O)cc4)nn3)c2)c1`, the inhibition result in the assay on Human gammaherpesvirus 8 [2] was “inactive”.
As to `O=C(O)c1ccc(-c2cn(-c3ccc(Oc4cccnc4)cc3)nn2)cc1`, the IC50 in assay [4] was 15 µM; in assay [1], 19 µM; in assay [5], 25 µM; in assay [8] it was 64 µM. Also, in the assay on Human gammaherpesvirus 8 [3], the inhibition is 100%. Further, in the assay on Human gammaherpesvirus 8 [6], the inhibition entry was “inactive”.
In the case of `O=C(O)c1ccc(-c2cn(-c3cncc4ccccc34)nn2)cc1`, the IC50 in assay [1] worked out at 33 µM. Also, the inhibition in the assay with Human gammaherpesvirus 8 [3] amounted to 96%.
Consider `Cc1cnccc1-n1cc(-c2ccc(C(=O)O)cc2)nn1`, for which the inhibition entry with Human gammaherpesvirus 8 [2] was “inactive”.
For `Cc1cc(Oc2ccccc2F)ncc1-n1cc(-c2ccc(C(=O)O)cc2)nn1`, the IC50 in assay [1] came to 64 µM. The inhibition result in the assay on Human gammaherpesvirus 8 [3] was “inactive”.
Consider `CCOC(=O)c1ccc(-c2cn(-c3cccnc3)nn2)cc1`, for which the inhibition entry in the assay with Human gammaherpesvirus 8 [2] was “inactive”.
For the molecule `COc1ccc(-n2cc(-c3ccc(C(=O)O)cc3)nn2)cn1`, in assay [1], the IC50 was found to be 218 µM. Also, the inhibition in the assay on Human gammaherpesvirus 8 [3] was 11%.
In the same order, the values of `COc1cccc(-c2cncc(-n3cc(-c4ccc(C(=O)O)cc4)nn3)c2)c1` are 110 µM and “inactive”.
In the same order, the values of `Cc1cncc(-n2cc(-c3ccc(C(=O)O)cc3)nn2)c1` are 45 µM and 78%.
`NC(=O)c1ccc(-c2cn(-c3cccnc3)nn2)cc1`: the inhibition entry in the assay with Human gammaherpesvirus 8 [2] is “inactive”.
`Cc1cc(-c2ccccc2)ncc1-n1cc(-c2ccc(C(=O)O)cc2)nn1`: the IC50 in assay [1] came out at 36 µM. Also, the inhibition in the assay with Human gammaherpesvirus 8 [3] turned out to be 36%.
In the same order, the values of `Cc1cc(Oc2ccccc2)ncc1-n1cc(-c2ccc(C(=O)O)cc2)nn1` are 198 µM and “inactive”.
`CNc1ccc(-n2cc(-c3ccc(C(=O)O)cc3)nn2)cn1`: the inhibition entry in the assay on Human gammaherpesvirus 8 [2] is “inactive”.
Take `Nc1ccc(-c2cn(-c3cccnc3)nn2)cc1`: the IC50 in assay [1] was more than 250 µM.
With `COC(=O)c1ccc(-c2cn(-c3cccnc3)nn2)cc1`, the inhibition result in the assay with Human gammaherpesvirus 8 [2] was “inactive”.
For the molecule `N#Cc1ccc(-c2cn(-c3cccnc3)nn2)cc1`, the half-maximal inhibitory concentration (IC50) in assay [1] was more than 250 µM.
For the molecule `Cc1cc(Oc2ccc(F)cc2)ncc1-n1cc(-c2ccc(C(=O)O)cc2)nn1`, the IC50 in assay [1] was determined as 134 µM. In addition, the inhibition entry in the assay on Human gammaherpesvirus 8 [3] is “inactive”.
`OCc1ccc(-c2cn(-c3cccnc3)nn2)cc1`: the inhibition result in the assay with Human gammaherpesvirus 8 [2] is “inactive”.
Same read-out and setting: as for `COc1ccccc1-c1cncc(-n2cc(-c3ccc(C(=O)O)cc3)nn2)c1`, the entry is “inactive”.
For `O=C(O)c1ccc(-c2cn(-c3cncc(-c4ccc(F)c(F)c4)c3)nn2)cc1`, in assay [1], the IC50 was more than 250 µM.
`Cc1cc(Oc2cccc(F)c2)ncc1-n1cc(-c2ccc(C(=O)O)cc2)nn1`: in assay [1], the IC50 was found to be 122 µM. Also, in the assay with Human gammaherpesvirus 8 [3], the inhibition result was “inactive”.
On to `O=C(O)c1ccc(-c2cn(-c3cncc(-c4ccccc4)c3)nn2)cc1`, for which the IC50 in assay [1] was more than 250 µM.
Turning to `Cc1cc(-c2ccc(Cl)cc2)ncc1-n1cc(-c2ccc(C(=O)O)cc2)nn1`, the IC50 in assay [1] came out at 58 µM. In the assay on Human gammaherpesvirus 8 [3], the inhibition was 30%.
On to `O=C(O)c1ccc(-c2cn(-c3cncc(-c4ccc(CO)cc4)c3)nn2)cc1`, for which the IC50 in assay [1] is more than 250 µM.
Take `O=C(O)c1ccc(-c2cn(-c3cncc(-c4ccoc4)c3)nn2)cc1`: in assay [1], the IC50 worked out at 19 µM. Besides, the inhibition with Human gammaherpesvirus 8 [3] worked out at 34%.

A word on the IC50: it is the concentration that inhibits the measured activity by half. What is called inhibition is the share of the control response that was lost under treatment.
